Among the data in ChEMBL document CHEMBL1122968, “Myocardial imaging agents: synthesis, characterization, and evaluation of (Z)- and (Z,E)-18-[82Br]bromo-5-tellura-17-octadecenoic acids” (J Med Chem, 1985) are Dose/g values, retold here.

In data set [1] the test system is Rattus norvegicus. Put plainly: Radioactivity was determined in blood tissues of female fischer 344 rats by intravenous administration after 1 hour. The format is ADME, organism-based. The conditions noted are these: in vivo. The method in brief: (§1)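 Female Fischer 344 rats, 10–12 weeks, 170–200 g, fed ad libitum. The 82Br-labeled fatty acid was taken up in 0.5 mL absolute ethanol and added dropwise to stirred 6% bovine serum albumin at ~40 °C (final ethanol 10%), then 0.22-μm filtered. Dosing was a lateral tail vein injection under ether anesthesia. Rats were killed by cervical fracture at the stated time and blood was taken by cardiac puncture.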

In data set [2] the test system is Rattus norvegicus. Kind of data set: Radioactivity was determined in heart tissues of female fischer 344 rats by intravenous administration after 5 minutes. The following applies: in vivo. Type of data set: ADME, organism-based. The procedure, abridged: as §1
The test system of data set [3] is Rattus norvegicus. Kind of data set: Radioactivity was determined in blood tissues of female fischer 344 rats by intravenous administration after 2 hours. The format is ADME, organism-based. The following applies: in vivo. The procedure, abridged:
as §1

Data set [4] concerns Rattus norvegicus. Kind of data set: Radioactivity was determined in blood tissues of female fischer 344 rats by intravenous administration after 30 minutes. Type of data set: ADME, organism-based. The following applies: in vivo, 0.5 h. The procedure, abridged:
as §1

For data set [5], the system named is Rattus norvegicus. Kind of data set: Radioactivity was determined in blood tissues of female fischer 344 rats by intravenous administration after 5 minutes. Type of data set: ADME, organism-based. The conditions noted are these: in vivo. The procedure, abridged:
as §1

The subject of data set [6] is Rattus norvegicus. Kind of data set: Radioactivity was determined in heart tissues of female fischer 344 rats by intravenous administration after 1 hour. Type of data set: ADME, organism-based. The conditions noted are these: in vivo. The method in brief: as §1
Data set [7] relates to Rattus norvegicus. Put plainly: Radioactivity was determined in heart tissues of female fischer 344 rats by intravenous administration after 2 hours. The format is ADME, organism-based. The following applies: in vivo. The method in brief:
as §1

Data set [8] has as its system Rattus norvegicus. Put plainly: Radioactivity was determined in heart tissues of female fischer 344 rats by intravenous administration after 30 minutes. The format is ADME, organism-based. The following applies: in vivo, 0.5 h. The method in brief:
as §1

The test system of data set [9] is Rattus norvegicus. Put plainly: Radioactivity was determined in kidneys of female fischer 344 rats by intravenous administration after 30 minutes. The following applies: in vivo, 0.5 h. The format is ADME, organism-based, Kidney. The method in brief:
as §1

Data set [10] has as its system Rattus norvegicus. Kind of data set: Radioactivity was determined in kidneys of female fischer 344 rats by intravenous administration after 5 minutes. Type of data set: ADME, organism-based, Kidney. The conditions noted are these: in vivo. The method in brief: as §1
Data set [11] has as its system Rattus norvegicus. Kind of data set: Radioactivity was determined in liver tissues of female fischer 344 rats by intravenous administration after 1 hour. Type of data set: ADME, organism-based. The following applies: in vivo. The method in brief: as §1
Data set [12] relates to Rattus norvegicus. Put plainly: Radioactivity was determined in liver tissues of female fischer 344 rats by intravenous administration after 2 hours. The format is ADME, organism-based. The following applies: in vivo. The method in brief:
as §1

Data set [13] has as its system Rattus norvegicus. Kind of data set: Radioactivity was determined in liver tissues of female fischer 344 rats by intravenous administration after 30 minutes. Type of data set: ADME, organism-based. The following applies: in vivo, 0.5 h. The method in brief:
as §1

Data set [14] concerns Rattus norvegicus. Kind of data set: Radioactivity was determined in liver tissues of female fischer 344 rats by intravenous administration after 5 minutes. The conditions noted are these: in vivo. The format is ADME, organism-based. The procedure, abridged: as §1
The subject of data set [15] is Rattus norvegicus. Put plainly: Radioactivity was determined in lung tissues of female fischer 344 rats by intravenous administration after 1 hour. The format is ADME, organism-based. The conditions noted are these: in vivo. The method in brief:
as §1

In data set [16] the test system is Rattus norvegicus. Put plainly: Radioactivity was determined in lung tissues of female fischer 344 rats by intravenous administration after 30 minutes. Type of data set: ADME, organism-based. The following applies: in vivo, 0.5 h. The procedure, abridged:
as §1

The subject of data set [17] is Rattus norvegicus. Kind of data set: Radioactivity was determined in lung tissues of female fischer 344 rats by intravenous administration after 5 minutes. The following applies: in vivo. Type of data set: ADME, organism-based. The procedure, abridged: as §1
Data set [18] relates to Rattus norvegicus. Kind of data set: Radioactivity was determined in thyroid of female fischer 344 rats by intravenous administration after 1 hour. Type of data set: ADME, organism-based, Thyroid gland. The following applies: in vivo. The method in brief:
as §1

Data set [19] concerns Rattus norvegicus. Put plainly: Radioactivity was determined in thyroid of female fischer 344 rats by intravenous administration after 2 hours. Type of data set: ADME, organism-based, Thyroid gland. The conditions noted are these: in vivo. The method in brief:
as §1

For data set [20], the system named is Rattus norvegicus. Kind of data set: Radioactivity was determined in thyroid of female fischer 344 rats by intravenous administration after 30 minutes. The format is ADME, organism-based, Thyroid gland. The conditions noted are these: in vivo, 0.5 h. The procedure, abridged: as §1
The test system of data set [21] is Rattus norvegicus. Kind of data set: Radioactivity was determined in thyroid of female fischer 344 rats by intravenous administration after 5 minutes. The format is ADME, organism-based, Thyroid gland. The conditions noted are these: in vivo. The procedure, abridged: as §1
Data set [22] relates to Rattus norvegicus. Kind of data set: Radioactivity was determined in lung tissues of female fischer 344 rats by intravenous administration after 2 hours. The format is ADME, organism-based. The following applies: in vivo. The method in brief:
as §1

The subject of data set [23] is Rattus norvegicus. Kind of data set: Radioactivity was determined in blood tissues of female fischer 344 rats by intravenous administration after 1 day. The format is ADME, organism-based. The following applies: in vivo, 24 h. The procedure, abridged:
as §1

Data set [24] deals with Rattus norvegicus. Put plainly: Radioactivity was determined in heart tissues of female fischer 344 rats by intravenous administration after 1 day. Type of data set: ADME, organism-based. The following applies: in vivo, 24 h. The procedure, abridged: as §1
Data set [25] deals with Rattus norvegicus. Kind of data set: Radioactivity was determined in liver tissues of female fischer 344 rats by intravenous administration after 1 day. The format is ADME, organism-based. The conditions noted are these: in vivo, 24 h. The method in brief: as §1
The test system of data set [26] is Rattus norvegicus. Kind of data set: Radioactivity was determined in lung tissues of female fischer 344 rats by intravenous administration after 1 day. The format is ADME, organism-based. The following applies: in vivo, 24 h. The procedure, abridged:
as §1

In the case of `O=C(O)CCC[Te]CCCCCCCCCCC/C=C/I`, the Dose/g in data set [1] was 0.19%; in data set [2], 3.99%.

Take `O=C(O)CCC[Te]CCCCCCCCCCC/C=C/Br` (stereo in doubt; form 1): the Dose/g in data set [1] is recorded as 0.43%; in data set [3] it was 0.46%; in data set [4] it was 0.61%; in data set [5], 0.13%; in [6], 3.01%; in [7], 2.56%. Moreover, the Dose/g in [8] stood at 2.51%; in [2] it was 2.77%; in [9], 1.49%; in data set [10], 1.62%; in [11] it was 5.47%; in [12] it was 5%. For the same compound, the Dose/g turned out to be 6.13% in data set [13]; 7.33% in data set [14]; 1.61% in data set [15]; 1.53% in data set [16]; 1.26% in data set [17]; 9.26% in data set [18]. Also, the Dose/g came to 9.52% in [19], 10.86% in data set [20], 7.56% in data set [21] and 1.49% in data set [22].

Regarding `O=C(O)CCC[Te]CCCCCCCCCCC/C=C/Br` (stereo in doubt; form 2), the Dose/g turned out to be 0.88% in data set [23]; 0.39% in [1]; 0.34% in data set [4]; 0.18% in [5]; 2.6% in data set [24]; 3.47% in data set [6]. Further, the Dose/g in data set [8] worked out at 3.79%; in data set [2], 3.28%; in [9], 2.15%; in data set [10], 2.31%; in data set [25], 3.15%; in [11], 6.04%. The Dose/g in data set [13] turned out to be 6.79%; in data set [14], 6.87%; in data set [26] it was 1.48%; in data set [15], 1.88%; in data set [16], 2.08%; in data set [17], 1.91%.
